Screening data from PubChem BioAssay.
Sampled rows, rich in hits. Any-hit rate of the full collection: about 2.6%.
NPY-Y1 PAM-ag: human NPY-Y1 potentiation or agonism, primary screen; AID 1304; activation, % at 3.6 µM; NPY-Y1 expressing cells, potentiator/agonist activation; 220,000 compounds, 0.37% hits; in the data active means activation above about 33%, passing the limit was not always enough;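 further: cells stimulated with NPY at EC10 then isoproterenol at EC100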
NPY-Y2 antag: NPY-Y2 (human) receptor antagonism; P49146; NPY-Y2 expressing cells, antagonist mode; inhibition, % at 2.7 µM; 140,000 compounds, 0.99% hits; AID 793
Target sequence (P49146 whole entry, looked up): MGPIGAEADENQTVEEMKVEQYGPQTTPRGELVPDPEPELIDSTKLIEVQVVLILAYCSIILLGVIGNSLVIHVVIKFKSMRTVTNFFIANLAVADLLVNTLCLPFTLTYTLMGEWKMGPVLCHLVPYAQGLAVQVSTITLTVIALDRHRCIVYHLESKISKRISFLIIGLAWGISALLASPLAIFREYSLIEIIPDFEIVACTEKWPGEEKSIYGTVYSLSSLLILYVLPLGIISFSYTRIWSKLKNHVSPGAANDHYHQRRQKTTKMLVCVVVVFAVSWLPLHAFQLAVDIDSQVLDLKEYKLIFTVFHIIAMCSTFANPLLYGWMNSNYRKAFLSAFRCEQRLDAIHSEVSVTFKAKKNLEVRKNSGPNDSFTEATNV
NPY-Y1 antag: blocks the human neuropeptide Y Y1 receptor | HEK293-CNG Y1 cells, membrane potential fluorescence; NPY at EC95, then isoproterenol | inhibition, % at 3.6 µM | 200,000 compounds, 1% hits;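 active means inhibition above the campaign mean inhibition of all tested compounds plus 3 SD, cut at about 20% in these data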
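Test system – HEK293 Y1/CNG channel cell line · Also added – NPY agonist 25 nM, then isoproterenol 1 µM plus Ro 20-1724 25 µM · Compound dosing – one concentration, 3.6 µM, in 0.4% DMSO · Schedule – compound incubation 1 h at room temperature, readout 45 min post-stimulation · Technique – fluorescence, membrane potential probe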
MT stabilizer: stabilizes microtubules in HeLa cells | 200,000 compounds, 0.83% hits | % tubulin-high responders, % at 10 µM | HeLa tubulin immunostaining HCS, 24 h; share of cells brighter than vehicle mean+2SD;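 active means plate Z-score above 3 for both tubulin-high and condensed-nucleus cell shares, with cell loss under 80%, at 10 µM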;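 further: anti alpha tubulin signal scored within the nucleus-defined area of each cell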
NPY2 pot ag: human NPY-Y2 potentiation or agonism, primary screen; cells expressing NPY-Y2, potentiator/agonist read-out; activation, % at 3.6 µM; 220,000 compounds, 0.45% hits; AID 1359; in the data active means activation above about 27%;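 further: cells stimulated with NPY near EC25 plus isoproterenol at EC100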
bCat nuc transl: alters nuclear translocation of beta-catenin in HeLa cells. immunofluorescence imaging. nuclear translocation activity, % at 5 µM. 190,000 compounds, 0.3% hits;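 active means nuclear translocation activity above 50% at 5 µM, with a well cell count of 50 or more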;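 further: per-cell ratio of nuclear to cytoplasmic median beta-catenin stain intensity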
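Technique: fluorescence imaging of beta-catenin antibody stain plus DAPI / Material: human HeLa cell line / Incubation: compound treatment 24 h, 37°C, 5% CO2 / Read-out basis: % activation of per-cell nuclear versus cytoplasmic median beta-catenin signal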
NPY1 antag conf: human NPY-Y1 antagonism, confirmation. shares compounds with NPY-Y1 antag. HEK293-CNG NPY-Y1, membrane potential fluorescence, cAMP; NPY challenge against isoproterenol-raised cAMP. inhibition, % at 3.6 µM. 1,200 compounds, 21% hits. AID 1254; in the data active means inhibition above about 20%
NPY2 antag ctr: human NPY-Y2 antagonism in NPY-Y1 counter-screen. shares compounds with NPY-Y1 antag. inhibition, % at 3.6 µM. HEK293 NPY-Y2 CNG membrane potential fluorescence; cells given NPY, then isoproterenol. AID 1255. 1,200 compounds, 28% hits
A number is an active result; n = inactive; x = no result given. Unless noted, no stated cut-off is given here; in the data, active means inhibition above about 17%; inactive means the rest.

SMILES	NPY-Y1 PAM-ag	NPY-Y2 antag	NPY-Y1 antag	MT stabilizer	NPY2 pot ag	bCat nuc transl	NPY1 antag conf	NPY2 antag ctr
CCc1cccc(CC)c1NC(=O)C(NS(=O)(=O)c1cccs1)c1ccccc1 (centres undefined)	n	n	23	n	n	n	23	n
O=C(Cn1cnc2c(nnn2Cc2ccc(F)cc2)c1=O)OCc1ccccc1	n	n	n	n	n	n	x	x
O=C1CN(C(=O)CSc2nc(-c3ccc(Cl)cc3)cs2)c2ccccc2N1	n	n	n	n	n	n	x	x
CC(=O)/C=C1\N(C)c2ccc(C)cc2C1(C)C	n	x	n	n	n	n	x	x
COc1ccc(C(=O)/C(C#N)=N/Nc2cccc([N+](=O)[O-])c2)cc1	n	x	26	n	n	n	29	n
c1ccc(-c2nc(-n3ccnc3)nc(-n3ccnc3)n2)cc1	n	n	n	n	n	n	x	x
CCOc1ccc(NC(=O)C2C3CCC4C(CCC32)C4(Cl)Cl)cc1 (centres undefined)	n	x	n	n	n	n	x	x
O=C(COC(=O)C1=COCCO1)NCc1ccc(Cl)cc1	n	x	n	n	n	n	x	x
Cn1c(-c2ccc3c(c2)OCO3)cnc1NCc1cccc(Cl)c1	n	n	34	n	n	n	n	n
O=C(O)CC1(CC(=O)Nc2ccc3ccccc3n2)CCCCC1	n	x	x	x	n	n	x	x
CCC(=O)NS(=O)(=O)c1cccnc1Nc1ccccc1Cl	n	n	23.9	n	n	n	21.7	19.3
O=C(NCc1cccnc1)/C(=C/c1ccc(-c2ccc(Cl)cc2)o1)S(=O)(=O)c1ccccc1	n	n	25	n	n	x	n	22
CCOC(=O)c1ccccc1NC(=O)CN(c1ccccc1OCC)S(C)(=O)=O	n	n	n	n	n	n	x	x
C[N+](C)(C)CCCNC(=O)c1ccc(/C=N/O)nc1	n	x	n	n	n	x	x	x
Cc1cccc(NC(=O)C2C3CCC4C(CCC32)C4(Cl)Cl)c1 (centres undefined)	n	n	28	n	n	x	n	n
CCn1c(C(=O)OC)cc2c1ccn2-c1ccc(F)cc1	n	n	27.2	n	n	x	n	n
CCN1CCc2c(C#N)c(NCc3ccccc3)nc(N(CC)CC)c2C1	n	n	34	n	n	n	n	28
C=CCOC(=O)c1cn(CC)c2nc(C)ccc2c1=O	n	x	n	n	n	n	x	x
Cc1ccc(-n2ncc(C(=O)N3CCc4ccccc4C3)c2NC(=O)c2ccco2)cc1C	n	n	22	n	n	n	n	n
O=C(Nc1ccccc1N1CCN(c2ccccc2)CC1)c1ccccc1F	n	x	36	n	n	n	n	n
Cc1cc(/C=N/n2cnnc2)c(C)n1-c1ccc(Cl)cc1	n	n	n	n	n	n	x	x
COc1ccc(N2CCc3c(C)nc4c(OC)cc(OC)cc4c32)cc1	n	x	34.1	n	n	n	25.9	23.6
CC(C)(C)C(=O)Nc1cc2nn(-c3ccccc3)nc2cc1Cl	n	n	20	n	n	x	n	n
Brc1ccc(-c2noc(COc3ccc4ccccc4c3)n2)o1	n	n	29.4	n	n	x	n	n
C=CCOc1c(Br)cc(/C=N/Nc2ccc(C(=O)O)cc2)cc1OCC	n	n	n	n	n	n	x	x
O=C(NC1CCCCC1)C(c1cc2c(cc1[N+](=O)[O-])OCO2)N1CCCCC1 (centres undefined)	n	n	n	n	n	n	x	x
N#Cc1nc(COc2ccccc2)oc1N1CCC(Cc2ccccc2)CC1	n	n	32	n	n	n	21	21
CC(C)(C)c1ccc(-c2cn(-c3ccc(Br)cc3)c3[n+]2CCCS3)cc1	n	x	55	n	n	n	68	32
